This note sets out measurements from ChEMBL document CHEMBL4196066, “Design and synthesis of furyl/thineyl pyrroloquinolones based on natural alkaloid perlolyrine, lead to the discovery of potent and selective PDE5 inhibitors” (Eur J Med Chem, 2018).

As usually defined, the IC50 is the midpoint of a concentration-inhibition curve. By ED50 is commonly meant the midpoint of the dose-response relation. One may read the inhibition as the percentage by which the read-out fell short of the control.

The structures appear in SMILES notation.

Experiment [1] addresses T1, cGMP-specific 3',5'-cyclic phosphodiesterase (Homo sapiens, UniProt O76074). Briefly: Inhibition of N-terminal GST-tagged full length recombinant human PDE5A1 catalytic domain expressed in Baculovirus infected Sf9 insect cells using FAM-cGMP as substrate after 1 hr by fluorescence polarization assay. For orientation: Polarisation of emitted light reports the rotation of a fluorescent probe.

Experiment [2] deals with T1, cGMP-specific 3',5'-cyclic phosphodiesterase. Briefly: Inhibition of PDE5 (unknown origin).
In a further experiment the test system is Oryctolagus cuniculus. Briefly: Vasorelaxant activity in iv dosed New Zealand rabbit assessed as induction of ICP change in response to electrically pelvic nerve stimulation administered as bolus dose. Type of experiment: functional.
The species named for experiment [3] is Homo sapiens. Kind of experiment: Selectivity ratio of IC50 for N-terminal GST-tagged full length recombinant human PDE4A1A to IC50 for N-terminal GST-tagged full length recombinant human PDE5A1 catalytic domain.
In experiment [4] the target is Cone cGMP-specific 3',5'-cyclic phosphodiesterase subunit alpha' (Homo sapiens, UniProt P51160). Kind of experiment: Inhibition of N-terminal GST-tagged full length recombinant human PDE6C expressed in Baculovirus infected Sf9 insect cells using […] as substrate after 1 hr by fluorescence polarization assay.
The species entered for experiment [5] is Homo sapiens. Briefly: Selectivity ratio of IC50 for N-terminal GST-tagged full length recombinant human PDE6C to IC50 for N-terminal GST-tagged full length recombinant human PDE5A1 catalytic domain.
The subject of experiment [6] is Thoracic aorta. Briefly: Vasorelaxant activity in norepinephrine-pretreated New Zealand rabbit thoracic aorta assessed as increase in aortic relaxation at 1 uM measured after 15 mins relative to control. Type of experiment: functional, Oryctolagus cuniculus. More on the design: scale not given: the % may be the effect or the level left. In short, it runs like this: (§1)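 Thoracic aortic rings from New Zealand white rabbits were held in Krebs buffer at 2 g resting tension (0%) and equilibrated 2 h. Rings were contracted to maximum with 1 µM norepinephrine (100%). Compounds were added cumulatively at 15 min intervals, with tension recorded 15 min after each dose. Relaxation % = (max − recorded)/(max − 2 g) × 100; n = 1–2 rings.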

Experiment [7] addresses 3',5'-cyclic-AMP phosphodiesterase 4A (Homo sapiens) (UniProt P27815). Briefly: Inhibition of N-terminal GST-tagged full length recombinant human PDE4A1A expressed in Baculovirus infected Sf9 insect cells at 1.5 uM using FAM-cAMP as substrate after 1 hr by fluorescence polarization assay relative to control.
Experiment [8] concerns the target cGMP-inhibited 3',5'-cyclic phosphodiesterase 3B (Homo sapiens) (UniProt Q13370). Briefly: Inhibition of N-terminal GST-tagged recombinant human PDE3B (592 end residues) expressed in Baculovirus infected Sf9 insect cells at 6 uM using FAM-cAMP as substrate after 1 hr by fluorescence polarization assay relative to control.
The species named for experiment [9] is Homo sapiens. Kind of experiment: Selectivity ratio of IC50 for N-terminal GST-tagged recombinant human PDE3B (592 end residues) to IC50 for N-terminal GST-tagged full length recombinant human PDE5A1 catalytic domain.
The species entered for experiment [10] is Homo sapiens. Kind of experiment: Selectivity ratio of IC50 for N-terminal GST-tagged full length recombinant human PDE1A to IC50 for N-terminal GST-tagged full length recombinant human PDE5A1 catalytic domain.
Experiment [11] is filed under the species Homo sapiens. Briefly: Selectivity ratio of IC50 for N-terminal FLAG-tagged human PDE2A1 (2 to 941 residues) to IC50 for N-terminal GST-tagged full length recombinant human PDE5A1 catalytic domain.
The target of experiment [12] is cGMP-dependent 3',5'-cyclic phosphodiesterase (Homo sapiens) (UniProt O00408). Briefly: Inhibition of N-terminal FLAG-tagged human PDE2A1 (2 to 941 residues) expressed in Baculovirus infected Sf9 insect cells at 6 uM using FAM-cAMP as substrate after 1 hr by fluorescence polarization assay relative to control.
In experiment [13] the target is Dual specificity calcium/calmodulin-dependent 3',5'-cyclic nucleotide phosphodiesterase 1A (Homo sapiens) (UniProt P54750). Briefly: Inhibition of N-terminal GST-tagged full length recombinant human PDE1A expressed in Baculovirus infected Sf9 insect cells at 6 uM using FAM-cAMP as substrate after 1 hr by fluorescence polarization assay relative to control.
Experiment [14] deals with 3',5'-cyclic-AMP phosphodiesterase 4A (Homo sapiens) (UniProt P27815). Briefly: Inhibition of N-terminal GST-tagged full length recombinant human PDE4A1A expressed in Baculovirus infected Sf9 insect cells at 6 uM using FAM-cAMP as substrate after 1 hr by fluorescence polarization assay relative to control.
Experiment [15] concerns the target cGMP-dependent 3',5'-cyclic phosphodiesterase (Homo sapiens) (UniProt O00408). Briefly: Inhibition of N-terminal FLAG-tagged human PDE2A1 (2 to 941 residues) expressed in Baculovirus infected Sf9 insect cells at 25 uM using FAM-cAMP as substrate after 1 hr by fluorescence polarization assay relative to control.
Experiment [16] concerns the target cGMP-inhibited 3',5'-cyclic phosphodiesterase 3B (Homo sapiens) (UniProt Q13370). Kind of experiment: Inhibition of N-terminal GST-tagged recombinant human PDE3B (592 end residues) expressed in Baculovirus infected Sf9 insect cells at 25 uM using FAM-cAMP as substrate after 1 hr by fluorescence polarization assay relative to control.
Experiment [17] concerns the target Dual specificity calcium/calmodulin-dependent 3',5'-cyclic nucleotide phosphodiesterase 1A (Homo sapiens) (UniProt P54750). Kind of experiment: Inhibition of N-terminal GST-tagged full length recombinant human PDE1A expressed in Baculovirus infected Sf9 insect cells at 25 uM using FAM-cAMP as substrate after 1 hr by fluorescence polarization assay relative to control.

Experiment [18] shares this target. Briefly: Inhibition of N-terminal GST-tagged full length recombinant human PDE1A expressed in Baculovirus infected Sf9 insect cells at 250 uM using FAM-cAMP as substrate after 1 hr by fluorescence polarization assay relative to control.
Experiment [19] has as its target 3',5'-cyclic-AMP phosphodiesterase 4A (Homo sapiens) (UniProt P27815). Briefly: Inhibition of N-terminal GST-tagged full length recombinant human PDE4A1A expressed in Baculovirus infected Sf9 insect cells at 50 uM using FAM-cAMP as substrate after 1 hr by fluorescence polarization assay relative to control.
Experiment [20] relates to Thoracic aorta. Briefly: Vasorelaxant activity in norepinephrine-pretreated New Zealand rabbit thoracic aorta assessed as increase in aortic relaxation at 10 uM measured after 15 mins relative to control. Type of experiment: functional, Oryctolagus cuniculus. More on the design: scale not given: the % may be the effect or the level left. A digest of the protocol:
as §1

Experiment [21] deals with cGMP-inhibited 3',5'-cyclic phosphodiesterase 3B (Homo sapiens) (UniProt Q13370). Kind of experiment: Inhibition of N-terminal GST-tagged recombinant human PDE3B (592 end residues) expressed in Baculovirus infected Sf9 insect cells at 250 uM using FAM-cAMP as substrate after 1 hr by fluorescence polarization assay relative to control.
In experiment [22] the target is cGMP-dependent 3',5'-cyclic phosphodiesterase (Homo sapiens) (UniProt O00408). Briefly: Inhibition of N-terminal FLAG-tagged human PDE2A1 (2 to 941 residues) expressed in Baculovirus infected Sf9 insect cells at 40 uM using FAM-cAMP as substrate after 1 hr by fluorescence polarization assay relative to control.

cGMP-dependent 3',5'-cyclic phosphodiesterase (Homo sapiens), sequence (O00408 whole entry, the tested form may be a part): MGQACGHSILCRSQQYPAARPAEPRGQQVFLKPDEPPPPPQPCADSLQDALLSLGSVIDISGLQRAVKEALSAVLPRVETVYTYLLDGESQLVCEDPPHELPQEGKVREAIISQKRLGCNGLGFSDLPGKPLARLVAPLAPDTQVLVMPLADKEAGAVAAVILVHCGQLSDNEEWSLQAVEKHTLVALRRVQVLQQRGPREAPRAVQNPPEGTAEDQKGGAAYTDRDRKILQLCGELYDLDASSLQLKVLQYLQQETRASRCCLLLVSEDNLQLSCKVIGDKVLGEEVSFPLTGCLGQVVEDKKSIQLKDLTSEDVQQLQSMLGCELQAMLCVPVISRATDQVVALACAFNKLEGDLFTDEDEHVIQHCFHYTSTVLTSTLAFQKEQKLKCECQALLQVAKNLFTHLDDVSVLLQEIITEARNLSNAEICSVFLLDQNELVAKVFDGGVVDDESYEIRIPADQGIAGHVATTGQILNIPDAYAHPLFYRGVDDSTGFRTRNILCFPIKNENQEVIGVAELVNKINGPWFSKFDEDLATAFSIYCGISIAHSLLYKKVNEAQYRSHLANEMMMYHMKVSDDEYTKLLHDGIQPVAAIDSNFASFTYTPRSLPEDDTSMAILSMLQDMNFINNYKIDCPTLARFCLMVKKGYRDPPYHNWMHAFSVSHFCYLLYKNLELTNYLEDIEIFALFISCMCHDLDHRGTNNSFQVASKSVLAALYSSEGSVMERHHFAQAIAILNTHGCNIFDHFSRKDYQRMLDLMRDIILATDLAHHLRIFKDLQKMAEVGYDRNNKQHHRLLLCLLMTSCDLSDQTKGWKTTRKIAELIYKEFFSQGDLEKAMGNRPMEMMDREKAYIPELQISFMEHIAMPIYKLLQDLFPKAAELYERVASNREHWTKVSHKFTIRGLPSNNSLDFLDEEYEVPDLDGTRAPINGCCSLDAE
cGMP-inhibited 3',5'-cyclic phosphodiesterase 3B (Homo sapiens), sequence (Q13370 whole entry, looked up, the tested form may be a part): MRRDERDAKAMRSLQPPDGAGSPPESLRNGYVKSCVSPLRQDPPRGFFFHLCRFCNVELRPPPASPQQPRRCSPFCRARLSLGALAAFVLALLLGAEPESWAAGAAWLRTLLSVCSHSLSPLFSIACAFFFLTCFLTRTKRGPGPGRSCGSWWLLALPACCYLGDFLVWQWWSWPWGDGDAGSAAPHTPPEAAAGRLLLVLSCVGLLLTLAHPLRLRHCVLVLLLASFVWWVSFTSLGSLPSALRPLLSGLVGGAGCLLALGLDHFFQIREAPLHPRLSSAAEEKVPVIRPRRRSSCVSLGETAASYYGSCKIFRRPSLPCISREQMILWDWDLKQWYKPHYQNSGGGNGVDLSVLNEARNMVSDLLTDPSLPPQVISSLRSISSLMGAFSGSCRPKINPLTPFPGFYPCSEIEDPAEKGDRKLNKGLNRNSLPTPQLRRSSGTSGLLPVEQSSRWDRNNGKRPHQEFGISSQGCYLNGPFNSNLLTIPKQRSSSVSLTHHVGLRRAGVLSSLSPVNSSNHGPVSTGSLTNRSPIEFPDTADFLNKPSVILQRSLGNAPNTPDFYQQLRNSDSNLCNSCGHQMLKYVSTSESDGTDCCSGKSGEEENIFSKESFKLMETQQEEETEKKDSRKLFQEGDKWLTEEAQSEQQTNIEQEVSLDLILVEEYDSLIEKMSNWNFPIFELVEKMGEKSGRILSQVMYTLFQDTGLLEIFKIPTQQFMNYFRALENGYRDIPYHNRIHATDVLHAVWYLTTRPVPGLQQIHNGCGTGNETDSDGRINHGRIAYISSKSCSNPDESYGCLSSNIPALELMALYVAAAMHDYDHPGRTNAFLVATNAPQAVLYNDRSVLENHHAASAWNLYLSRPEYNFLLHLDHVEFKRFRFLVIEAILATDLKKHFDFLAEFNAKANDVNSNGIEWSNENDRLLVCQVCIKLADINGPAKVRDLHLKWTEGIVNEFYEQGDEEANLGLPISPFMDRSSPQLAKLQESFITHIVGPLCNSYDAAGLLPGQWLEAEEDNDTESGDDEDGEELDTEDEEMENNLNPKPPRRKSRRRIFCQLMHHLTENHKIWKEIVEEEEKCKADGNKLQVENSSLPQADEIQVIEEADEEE
Cone cGMP-specific 3',5'-cyclic phosphodiesterase subunit alpha', sequence (P51160 whole entry, the tested form may be a part): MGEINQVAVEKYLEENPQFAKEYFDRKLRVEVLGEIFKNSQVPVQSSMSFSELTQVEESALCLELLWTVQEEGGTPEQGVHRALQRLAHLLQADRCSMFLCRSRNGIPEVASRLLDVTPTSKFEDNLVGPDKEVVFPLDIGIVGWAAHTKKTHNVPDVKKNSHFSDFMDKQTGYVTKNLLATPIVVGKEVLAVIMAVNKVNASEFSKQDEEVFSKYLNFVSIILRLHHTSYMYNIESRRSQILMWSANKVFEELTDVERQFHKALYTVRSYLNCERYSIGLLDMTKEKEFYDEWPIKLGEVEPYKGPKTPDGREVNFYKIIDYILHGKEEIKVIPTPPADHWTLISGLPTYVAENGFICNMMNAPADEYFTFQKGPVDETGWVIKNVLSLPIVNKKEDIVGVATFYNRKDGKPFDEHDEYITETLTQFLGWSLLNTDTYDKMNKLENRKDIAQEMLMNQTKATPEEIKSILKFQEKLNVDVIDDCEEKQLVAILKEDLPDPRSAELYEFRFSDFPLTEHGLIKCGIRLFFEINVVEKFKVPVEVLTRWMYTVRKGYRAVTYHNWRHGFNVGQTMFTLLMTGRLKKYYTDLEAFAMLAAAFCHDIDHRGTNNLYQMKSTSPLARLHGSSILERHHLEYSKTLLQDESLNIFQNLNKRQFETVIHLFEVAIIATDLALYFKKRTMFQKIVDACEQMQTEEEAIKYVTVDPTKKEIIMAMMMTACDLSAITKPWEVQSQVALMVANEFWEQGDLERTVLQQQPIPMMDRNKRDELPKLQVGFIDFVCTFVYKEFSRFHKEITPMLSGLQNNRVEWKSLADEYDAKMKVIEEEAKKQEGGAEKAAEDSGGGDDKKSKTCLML
3',5'-cyclic-AMP phosphodiesterase 4A (Homo sapiens), sequence (P27815 whole entry, the tested form may be a part): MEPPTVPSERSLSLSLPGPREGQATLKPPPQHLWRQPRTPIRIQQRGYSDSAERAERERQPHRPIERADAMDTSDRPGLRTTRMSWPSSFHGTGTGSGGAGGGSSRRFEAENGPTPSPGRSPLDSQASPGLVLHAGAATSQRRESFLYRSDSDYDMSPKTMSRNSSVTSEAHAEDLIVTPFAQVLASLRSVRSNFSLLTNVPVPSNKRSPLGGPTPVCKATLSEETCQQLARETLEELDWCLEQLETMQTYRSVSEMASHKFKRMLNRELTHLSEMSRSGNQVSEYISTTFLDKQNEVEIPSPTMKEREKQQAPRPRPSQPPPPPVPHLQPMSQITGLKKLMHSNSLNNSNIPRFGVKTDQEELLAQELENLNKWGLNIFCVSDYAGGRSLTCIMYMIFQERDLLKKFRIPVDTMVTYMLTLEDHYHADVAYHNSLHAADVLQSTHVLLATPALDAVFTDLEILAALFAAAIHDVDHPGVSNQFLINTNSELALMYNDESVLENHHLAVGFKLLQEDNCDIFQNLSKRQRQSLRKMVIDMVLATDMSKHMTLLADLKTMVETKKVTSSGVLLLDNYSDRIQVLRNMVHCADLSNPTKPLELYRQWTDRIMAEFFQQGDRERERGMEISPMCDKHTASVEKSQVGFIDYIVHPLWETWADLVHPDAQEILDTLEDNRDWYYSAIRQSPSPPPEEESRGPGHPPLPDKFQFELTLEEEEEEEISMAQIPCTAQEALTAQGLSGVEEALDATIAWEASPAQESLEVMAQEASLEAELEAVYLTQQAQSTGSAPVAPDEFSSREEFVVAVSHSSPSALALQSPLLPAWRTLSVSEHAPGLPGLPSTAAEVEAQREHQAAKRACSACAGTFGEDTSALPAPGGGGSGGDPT
Dual specificity calcium/calmodulin-dependent 3',5'-cyclic nucleotide phosphodiesterase 1A (Homo sapiens), sequence (P54750 whole entry): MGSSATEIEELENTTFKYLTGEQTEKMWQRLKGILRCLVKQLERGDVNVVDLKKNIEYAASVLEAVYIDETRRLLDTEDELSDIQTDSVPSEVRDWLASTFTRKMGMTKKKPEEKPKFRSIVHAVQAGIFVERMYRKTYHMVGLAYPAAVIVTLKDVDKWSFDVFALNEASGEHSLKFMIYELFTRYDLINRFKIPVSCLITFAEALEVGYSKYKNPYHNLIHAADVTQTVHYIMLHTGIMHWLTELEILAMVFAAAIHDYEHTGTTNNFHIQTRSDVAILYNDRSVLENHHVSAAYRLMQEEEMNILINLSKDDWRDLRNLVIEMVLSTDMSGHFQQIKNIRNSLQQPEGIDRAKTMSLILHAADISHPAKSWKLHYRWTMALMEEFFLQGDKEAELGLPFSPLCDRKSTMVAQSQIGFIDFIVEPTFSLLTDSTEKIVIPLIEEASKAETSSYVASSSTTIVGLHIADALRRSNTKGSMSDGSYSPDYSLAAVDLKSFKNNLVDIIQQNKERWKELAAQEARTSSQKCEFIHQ

Turning to `CCc1ccc(C2c3[nH]c4ccccc4c(=O)c3CN2c2ncc(-c3ccc(OC)cc3)cn2)s1` (stereo unspecified), the IC50 in experiment [1] was determined as 6.45 nM.
In experiment [2], `OCc1ccoc1-c1nccc2c1[nH]c1ccccc12` displayed an IC50 of 4900 nM.
On to `CCc1ccc(C2c3[nH]c4ccccc4c(=O)c3CN2c2ncc(-c3ccncc3)cn2)s1` (stereo unspecified), for which the IC50 in [1] was found to be 0.6 nM.
With `CCCc1nn(C)c2c(=O)[nH]c(-c3cc(S(=O)(=O)N4CCN(C)CC4)ccc3OCC)nc12`, the ED50 in the experiment on Oryctolagus cuniculus was 0.0143 mg/kg.
In the case of `CCc1ccc(C2c3[nH]c4ccccc4c(=O)c3CN2c2ncc(-c3ccccn3)cn2)s1` (racemic), the Ratio IC50 in the experiment filed under Homo sapiens [3] is over 2500; in the experiment listed under Homo sapiens [5], 8; in the experiment listed under Homo sapiens [9], over 10000; in the experiment listed under Homo sapiens [10] it was over 10000; in the experiment filed under Homo sapiens [11], over 10000. The IC50 in experiment [4] was 4.8 nM; in experiment [1], 0.6 nM. Besides, in the experiment with Thoracic aorta [6], the Activity is over 90%. In addition, the inhibition in experiment [7] came out at 3%; in experiment [8], 2.5%; in [12] it was 7%; in experiment [13], 2.5%.
`CCc1ccc(C2c3[nH]c4ccccc4c(=O)c3CN2c2ncccn2)s1` (stereo unspecified): the Ratio IC50 in the experiment listed under Homo sapiens [3] is over 2500; in the experiment filed under Homo sapiens [5], 1.5; in the experiment filed under Homo sapiens [9], over 10000; in the experiment listed under Homo sapiens [10], over 10000; in the experiment listed under Homo sapiens [11], over 10000. Besides, the IC50 amounted to 3.7 nM in experiment [4] and 2.5 nM in [1]. Further, the inhibition in experiment [14] amounted to 8%; in experiment [15] it was 37%; in [16], 2.5%; in [17], 3.5%.
For `CCc1ccc(C2c3[nH]c4ccccc4c(=O)c3CN2c2ncc(-c3ccc(OC)c(OC)c3)cn2)s1` (stereo unspecified), in experiment [1], the IC50 came to 1.25 nM.
`CCc1ccc([C@H]2c3[nH]c4ccccc4c(=O)c3CN2c2ncc(-c3ccccn3)cn2)s1`: the Ratio IC50 in the experiment listed under Homo sapiens [3] was over 2500; in the experiment listed under Homo sapiens [5] it was 1.3; in the experiment listed under Homo sapiens [9], over 10000; in the experiment listed under Homo sapiens [10], over 10000; in the experiment listed under Homo sapiens [11], over 1500. Further, the IC50 is 34.1 nM in [4] and 26.9 nM in experiment [1]. Also, the inhibition was determined as 8% in experiment [18], 1% in experiment [19], 2% in [21] and 32% in [22]. The Activity in the experiment with Thoracic aorta [20] is given as 30%.
Take `CCc1ccc(C2c3[nH]c4ccccc4c(=O)c3CN2c2ccc(-c3ccccn3)cn2)s1` (stereo unspecified): the IC50 in experiment [1] was determined as 1.2 nM.
